Measured values published in ChEMBL document CHEMBL1156235, “A novel class of antihyperlipidemic agents with low density lipoprotein receptor up-regulation via the adaptor protein autosomal recessive hypercholesterolemia” (J Med Chem, 2010).
Values after ≈ are worked out from the molar mass of the structure shown. Active and inactive are the calls of the source. The rule behind the calls is not given here.

What was measured:
HepG2 [1] = test: Upregulation of LDL receptor expression in human HepG2 cells assessed as DiI-LDL uptake after 19 hrs; type: functional; conditions: HepG2, 19 h
Procedure, shortened: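 HepG2 cells were grown 2-3 days in DMEM/F-12 with 10% FBS, then given compound in medium with 10% delipoprotein serum for 19 h at 37 °C. DiI-labelled human LDL was then added for 5 h, with 30-50-fold unlabelled LDL defining nonspecific uptake. Specific fluorescence per protein is expressed as % of control. EC25 is the concentration giving 25% up-regulation (n = 1).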

[2] = target: T1, Sterol O-acyltransferase 1 (Rattus norvegicus, UniProt O70536); test: Inhibition of rat macrophages ACAT
T1 sequence (O70536 whole entry): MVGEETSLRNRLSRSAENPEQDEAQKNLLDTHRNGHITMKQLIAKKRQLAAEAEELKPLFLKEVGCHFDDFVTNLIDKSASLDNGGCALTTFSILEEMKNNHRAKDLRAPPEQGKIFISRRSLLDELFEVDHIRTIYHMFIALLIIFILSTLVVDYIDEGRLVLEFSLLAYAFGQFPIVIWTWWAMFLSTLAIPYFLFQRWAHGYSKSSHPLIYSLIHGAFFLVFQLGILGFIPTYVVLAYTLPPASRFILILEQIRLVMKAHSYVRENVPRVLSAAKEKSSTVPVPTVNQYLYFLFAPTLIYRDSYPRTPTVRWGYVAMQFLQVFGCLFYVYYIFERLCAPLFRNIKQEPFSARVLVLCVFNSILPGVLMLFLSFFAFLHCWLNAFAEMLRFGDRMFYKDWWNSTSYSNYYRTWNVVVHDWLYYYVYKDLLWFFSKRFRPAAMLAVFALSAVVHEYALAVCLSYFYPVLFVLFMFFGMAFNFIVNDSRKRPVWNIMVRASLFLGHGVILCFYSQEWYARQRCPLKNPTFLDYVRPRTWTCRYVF
Procedure, shortened: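 ACAT was taken from rat macrophages, and inhibition was measured once (n = 1).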

[3] = Solubility in phosphate buffer at pH 7.4 by HPLC analysis; type: physicochemical
Procedure, shortened: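 Solubility in phosphate buffer was measured at room temperature, with the dissolved amount quantified by HPLC.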

HepG2 [4] = test: Upregulation of LDL receptor expression in human HepG2 cells at 1 uM in presence of ARH-specific siRNA; type: functional, cell-based
Hamster [5] = test: Antihyperlipidemic activity in high-cholesterol diet fed hamster model assessed as reduction of plasma total cholesterol level at 10 mg/kg, po administered qd for 7 days; type: functional, Cricetinae; design: scale not given: the % may be the effect or the level left
Procedure, shortened: (§1)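 Hamsters fed a rich diet for 1 week were dosed orally by gavage once daily for 1 week. Plasma total cholesterol and LDL-C were then measured. Values are mean ± SEM.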

Hamster [6] = test: Antihyperlipidemic activity in high-cholesterol diet fed hamster model assessed as reduction of plasma total LDL cholesterol level at 10 mg/kg, po administered qd for 7 days; type: functional, Cricetinae; design: scale not given: the % may be the effect or the level left; procedure, shortened: as §1
Hamster [7] = test: Antihyperlipidemic activity in high-cholesterol diet fed hamster model assessed as reduction of plasma total cholesterol level at 30 mg/kg, po administered qd for 7 days; type: functional, Cricetinae; design: scale not given: the % may be the effect or the level left; procedure, shortened: as §1
Hamster [8] = test: Antihyperlipidemic activity in high-cholesterol diet fed hamster model assessed as reduction of plasma total LDL cholesterol level at 30 mg/kg, po administered qd for 7 days; type: functional, Cricetinae; design: scale not given: the % may be the effect or the level left; procedure, shortened: as §1
[9] = Cmax in hamster at 10 mg/kg; type: ADME, organism-based; design: dose 10 mg/kg; conditions: cricetinae, in vivo
Procedure, shortened: (§2)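 Male hamsters received a single oral dose of 10 mg/kg as the sodium salt, and serum drug concentration was followed over time. Values are mean ± SEM, n = 3.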

Hamster [10] = test: Antihyperlipidemic activity in high-cholesterol diet fed hamster model assessed as reduction of plasma total LDL cholesterol level at 3 mg/kg, po administered qd for 7 days; type: functional, Cricetinae; design: scale not given: the % may be the effect or the level left; procedure, shortened: as §1
Hamster [11] = test: Antihyperlipidemic activity in high-cholesterol diet fed hamster model assessed as reduction of plasma total cholesterol level at 1 mg/kg, po administered qd for 7 days; type: functional, Cricetinae; design: scale not given: the % may be the effect or the level left; procedure, shortened: as §1
Hamster [12] = test: Antihyperlipidemic activity in high-cholesterol diet fed hamster model assessed as reduction of plasma total LDL cholesterol level at 1 mg/kg, po administered qd for 7 days; type: functional, Cricetinae; design: scale not given: the % may be the effect or the level left; procedure, shortened: as §1
HepG2 [13] = test: Increase of [125I]LDL cholesterol degradation in human HepG2 cells at 0.01 uM; type: functional
HepG2 [14] = test: Increase of [125I]LDL cholesterol degradation in human HepG2 cells at 0.1 uM; type: functional
HepG2 [15] = test: Increase of [125I]LDL cholesterol degradation in human HepG2 cells at 1 uM; type: functional
Hamster [16] = test: Antihyperlipidemic activity in high-cholesterol diet fed hamster model assessed as reduction of plasma total cholesterol level at 3 mg/kg, po administered qd for 7 days; type: functional, Cricetinae; design: scale not given: the % may be the effect or the level left; procedure, shortened: as §1
[17] = AUC (0 to 360 mins) in hamster at 10 mg/kg; type: ADME, organism-based; design: time < 6 hr, dose 10 mg/kg; conditions: cricetinae, plasma; procedure, shortened: as §2
Hamster [18] = test: Antihyperlipidemic activity in high-cholesterol diet fed po dosed hamster model assessed as reduction of plasma total cholesterol level administered qd for 7 days; type: functional, organism-based; conditions: Cricetinae; procedure, shortened: as §1
Hamster [19] = test: Antihyperlipidemic activity in high-cholesterol diet fed po dosed hamster model assessed as reduction of plasma total LDL cholesterol level administered qd for 7 days; type: functional, organism-based; conditions: Cricetinae; procedure, shortened: as §1
HepG2 [20] = test: Increase of [125I]LDL cholesterol degradation in human HepG2 cells; type: functional, cell-based

Structure (SMILES)	EC25 (HepG2 [1]) [nM]	IC50 [2] [nM]	solubility [3] [µg/mL]	other results
COc1cccc(C2(C(=O)NS(=O)(=O)Oc3c(C(C)C)cccc3C(C)C)CCN(C(=O)c3ccccc3)CC2)c1	> 10000	> 1000	–	–
COc1cccc(C2(C(=O)NS(=O)(=O)Oc3c(C(C)C)cccc3C(C)C)CCN(c3nccc(C)n3)CC2)c1	500	> 1000	200 (≈ 353 µM)	–
COc1cccc(C2(C(=O)NS(=O)(=O)Oc3c(C(C)C)cccc3C(C)C)CCN(C)CC2)c1	> 10000	> 1000	–	–
COc1cccc(C2(C(=O)Nc3c(C(C)C)cccc3C(C)C)CCN(c3ccccc3OC)CC2)c1	> 10000	> 1000	–	–
COc1cccc(C2(C(=O)NS(=O)(=O)Oc3c(C(C)C)cccc3C(C)C)CCN(c3ncc(Br)cn3)CC2)c1	610	> 1000	< 0.1	–
COc1cccc(C2(C(=O)NS(=O)(=O)Oc3c(C(C)C)cccc3C(C)C)CCN(C(C)=O)CC2)c1	> 10000	> 1000	–	–
CC(C)c1c(C(=O)Nc2ccccc2)c(-c2ccccc2)c(-c2ccc(F)cc2)n1CC[C@@H](O)C[C@@H](O)CC(=O)O	–	–	–	Activity (HepG2 [4]): Active
CC(C)c1cccc(C(C)C)c1OS(=O)(=O)NC(=O)C1(c2cccc(OCCO)c2)CCN(c2ncccn2)CC1	1500	–	> 200	–
COc1cccc(C2(C(=O)NS(=O)(=O)Oc3c(C(C)C)cccc3C(C)C)CCN(c3ccccc3OC)CC2)c1 [listing 1 of 2 here]	370	330	–	Activity (Hamster [5]): -10%; Activity (Hamster [6]): -18%; Activity (Hamster [7]): -17%; Activity (Hamster [8]): -25%; Cmax [9]: 13 ng/mL
CCCc1ccccc1OS(=O)(=O)NC(=O)C1(c2cccc(OC)c2)CCN(c2ccccc2OC)CC1	4070	> 1000	–	–
COc1cccc(C2(C(=O)NS(=O)(=O)Oc3c(C(C)C)cccc3C(C)C)CCN(c3nc4ccccc4s3)CC2)c1	260	> 1000	3 (≈ 4.94 µM)	–
COc1cccc(C2(C(=O)NS(=O)(=O)Oc3c(C(C)C)cccc3C(C)C)CCNCC2)c1	> 10000	> 1000	–	–
CCCCn1c(=O)c(NC(=O)Nc2c(C(C)C)cc(N)cc2C(C)C)c(-c2cccc(OCCCO)c2)c2cccnc21.Cl.O	490	31	–	Activity (Hamster [5]): -29%; Activity (Hamster [6]): -31%
COc1cccc(C2(C(=O)NS(=O)(=O)Oc3ccccc3C3CCCC3)CCN(c3ccccc3OC)CC2)c1	690	> 1000	–	–
COc1cccc(C2(C(=O)NS(=O)(=O)Oc3c(C(C)C)cccc3C(C)C)CCN(c3ncccn3)CC2)c1 [listing 1 of 2 here]	47	> 1000	–	Activity (Hamster [10]): -27%; Activity (Hamster [11]): -8%; Activity (Hamster [12]): -24%; Activity (Hamster [5]): -17%; Activity (Hamster [6]): -38%; Activity (HepG2 [13]): 119%; Activity (HepG2 [14]): 136%; Activity (HepG2 [15]): 140%; Activity (Hamster [16]): -12%
COc1cccc(C2(C(=O)NS(=O)(=O)Nc3c(C(C)C)cccc3C(C)C)CCN(c3ccccc3OC)CC2)c1	> 10000	> 1000	–	–
COc1cccc(C2(C(=O)NS(=O)(=O)Oc3c(C(C)C)cccc3C(C)C)CCN(c3ccccc3)CC2)c1	1520	> 1000	180 (≈ 327 µM)	–

Structure (SMILES)	EC25 (HepG2 [1]) [nM]	IC50 [2] [nM]	solubility [3] [µg/mL]	other results
COc1cccc(C2(C(=O)NS(=O)(=O)Oc3ccccc3)CCN(c3ccccc3OC)CC2)c1	> 10000	> 1000	–	–
COc1cccc(C2(C(=O)NS(=O)(=O)Oc3c(C(C)C)cccc3C(C)C)CCN(c3ccccc3OC)CC2)c1.Cl	–	–	–	Cmax [9]: 300 ng/mL; AUC(0-t) at 6 h [17]: 690 ng·h/mL
CC(C)c1cccc(C(C)C)c1OS(=O)(=O)NC(=O)C1(c2cccc(OCCCO)c2)CCN(c2ncccn2)CC1	> 10000	–	> 200	–
COc1cccc(C2(C(=O)NS(=O)(=O)Oc3ccccc3C)CCN(c3ccccc3OC)CC2)c1	3880	> 1000	–	–
COc1cccc(C2(C(=O)NS(=O)(=O)Oc3c(C(C)C)cccc3C(C)C)CCN(c3ccccc3OC)CC2)c1 [listing 2 of 2 here]	–	–	–	Activity (Hamster [18]): Dose-dependent effect; Activity (Hamster [19]): Dose-dependent effect
CC(C)c1cccc(C(C)C)c1OS(=O)(=O)NC(=O)C1(c2cccc(O)c2)CCN(c2ncccn2)CC1	> 10000	–	200 (≈ 371 µM)	–
CCOc1cccc(C2(C(=O)NS(=O)(=O)Oc3c(C(C)C)cccc3C(C)C)CCN(c3ncccn3)CC2)c1	3100	–	69 (≈ 122 µM)	–
CCCc1cnc(N2CCC(C(=O)NS(=O)(=O)Oc3c(C(C)C)cccc3C(C)C)(c3cccc(OC)c3)CC2)nc1	> 10000	> 1000	–	–
COc1cccc(C2(C(=O)[N-]S(=O)(=O)Oc3c(C(C)C)cccc3C(C)C)CCN(c3ccccc3OC)CC2)c1.[Na+]	–	–	–	Cmax [9]: 420 ng/mL; AUC(0-t) at 6 h [17]: 1160 ng·h/mL
COc1cccc(C2(C(=O)NS(=O)(=O)Oc3c(C(C)C)cccc3C(C)C)CCN(c3nccc(C(F)(F)F)n3)CC2)c1	> 10000	> 1000	–	–
COc1cccc(C2(C(=O)NS(=O)(=O)Oc3c(C)cccc3C)CCN(c3ccccc3OC)CC2)c1	> 10000	410	–	–
COc1cccc(C2(C(=O)N(C)S(=O)(=O)Oc3c(C(C)C)cccc3C(C)C)CCN(c3ncccn3)CC2)c1	> 10000	> 1000	< 0.3	–
COc1cccc(C2(C(=O)NS(=O)(=O)Oc3c(C(C)C)cccc3C(C)C)CCN(c3ncccc3OC)CC2)c1	> 10000	> 1000	–	–
CCCOc1cccc(C2(C(=O)NS(=O)(=O)Oc3c(C(C)C)cccc3C(C)C)CCN(c3ncccn3)CC2)c1	> 10000	–	< 0.3	–
COc1cccc(C2(C(=O)[N-]S(=O)(=O)Oc3c(C(C)C)cccc3C(C)C)CCN(c3ncccn3)CC2)c1.[Na+]	–	–	230	Cmax [9]: 290 ng/mL; AUC(0-t) at 6 h [17]: 1090 ng·h/mL
COc1cccc(C2(C(=O)NS(=O)(=O)Oc3c(C(C)C)cccc3C(C)C)CCN(c3ncccn3)CC2)c1 [listing 2 of 2 here]	–	–	–	Activity (HepG2 [4]): inactive; Activity (HepG2 [20]): Dose-dependent effect; Activity (Hamster [18]): Dose-dependent effect; Activity (Hamster [19]): Dose-dependent effect
